Screens from PubChem BioAssay.
Only a selection was taken, and hits are over-represented in it overall.
Lung fibro prol – antiproliferative effect on LL 47 fibroblasts – human, LL 47 cells, CellTiter-Glo luminescence, primary screen | LL 47 human lung fibroblast viability, ATP luminescence; hits give low values | viability, % at 10 µM | 85,000 compounds, 1.1% hits | AID 719, 2007;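 active = viability at or below 50% in the single dose screen; inactive = viability above 50%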;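 note: compound exposure lasted 72 h before the ATP readout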
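Material: human lung fibroblast line LL 47, low passage; Evaluation: viability percentage against median untreated-cell control; Buffer or medium: 15% FBS in IMEM; Incubation: 72 h compound exposure at 37 °C after overnight plating; Dosing: 0.1% DMSO in all compound wells; Measured by: CellTiter-Glo luminescence.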
bCat KO growth – primary screen for growth suppressors in beta-catenin knockout HCT116 cells (colon tumor, human); HCT116 beta-catenin knockout viability, CellTiter-Glo, 60 h; hits give low values; viability, % at 10 µM; 140,000 compounds, 1.5% hits;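 active = viability at or under a set limit, the compound median less 4 SD, cut at about 6% in these data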
HCT116 PTEN-null – growth suppression of PTEN-null HCT116, primary screen, cell-based, CellTiter-Glo; HCT116 PTEN-null viability, 60 h; hits give low values; viability, % at 10 µM; AID 827, 2007; 140,000 compounds, 1.2% hits;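 active = viability at or below a set limit, 4 SD under the median of all tested compounds, cut at about 3.7% in these data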;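 note: PTEN knockout HCT116 line with beta catenin targeted HCT116 as companion control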
HUVEC prolif 384 – inhibitors of HUVEC proliferation, primary screen, cell-based, 384-well | CellTiter-Glo luminescence, 72 h; hits give low values | 86,000 compounds, 1.1% hits | viability, % at 10 µM (by protocol);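 active = viability at or below 30%; inactive = viability above 30%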
H69AR inhibit – proliferation blockers of H69AR lung cancer cells, primary screen, cell-based, human, 86K library; H69AR lung tumor viability, ATP luminescence, 72 h; hits give low values; viability, % at 10 µM; 85,000 compounds, 6% hits;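 active = viability at or below 40%; inactive = viability above 40%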;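 note: multidrug resistant small cell line overexpressing MRP-1 efflux transporter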
Hits are given with their value; – = inactive; · = not tested or not shown.

SMILES	Lung fibro prol	bCat KO growth	HCT116 PTEN-null	HUVEC prolif 384	H69AR inhibit
O=C(Nc1cccnc1)c1cccnc1	–	–	–	–	–
COCCCN(C(C)=O)c1nc(-c2ccc(OC)cc2)cs1	–	–	–	–	15.3
CC(CC(=O)NCC1CCCO1)c1ccccc1 (stereo not drawn)	·	–	–	·	·
Cc1cc(/N=C/C=C2\N(C)c3ccccc3C2(C)C)n(CCC#N)n1	–	–	–	–	20
CCC(CC)c1nnc(NC(=O)c2cc(C(=O)OC)cc([N+](=O)[O-])c2)s1	·	–	–	·	·
COc1cccc(C2CC3(CC(C)(C)NC(=S)N3)Oc3cc(O)ccc32)c1 (stereo not drawn)	·	–	–	·	·
O=C(Cn1nnc(-c2ccccc2)n1)OCc1ccccc1	·	–	–	·	·
COc1ccc2cc(CN(Cc3ccco3)Cc3nnnn3C3CCCCC3)c(=O)[nH]c2c1	–	–	–	–	–
Cc1ccc(Cc2nnc3n(-c4ccccc4)nc(C(=O)c4ccccc4)n3c2=O)cc1	–	–	–	–	21
CC1(C)CC(CC(=O)Nc2nccs2)(c2ccccc2)CCO1 (stereo not drawn)	·	–	–	·	·
CCc1nnc(NC(=O)CSc2ncnc3c2oc2ccccc23)s1	–	–	–	–	–
CCOC(=O)c1cc2sc(C)cc2n1CC(=O)NCc1ccc(F)cc1	–	–	–	–	30
CN(c1ccccc1)S(=O)(=O)c1ccc(NC(=O)c2ccc(-c3ccccc3)cc2)cc1	·	–	–	·	·
O=c1c2ccccc2c(C=Nc2cccc(O)c2)c(O)n1-c1ccc2c(c1)OCO2	·	3.7	–	·	·
CC1(C)Cc2c(c(N3CCOCC3)nc3sc4c(NCc5ccccc5)nnnc4c23)CS1	17.6	–	3.2	24.4	2.0
CC1(NC(=O)CC[N+](C)(C)CCO)CS(=O)(=O)CC1S(=O)(=O)[O-] (stereo not drawn)	·	–	–	·	·
Cc1ccc(OCC(=O)Nc2oc(-c3ccccc3)c(-c3ccccc3)c2C#N)cc1	–	·	·	–	28
CC(C)(C)c1nnc2sc(SCC(=O)N3CCCc4ccccc43)nn2c1=O	–	–	–	–	16.9
COc1ccc(C)cc1NC(=O)C(Sc1nnc(-c2ccncc2)n1-c1ccc(Cl)cc1)c1ccccc1 (stereo not drawn)	·	–	–	·	·
C=CCOC(=O)C1=C(C)NC(SCC(=O)Nc2nccs2)=C(C#N)C1c1ccc(Cl)cc1 (stereo not drawn)	–	–	–	–	–
COc1ccccc1CNC(=O)c1c(N)n(CCCN2CCOCC2)c2nc3ccccc3nc12	·	–	–	·	·
CCOC(=O)c1c(CSC(=N)N)n(-c2ccc(Br)cc2)c2cc(Br)c(OC(C)=O)cc12	·	1.3	1.6	·	·
Cc1ccc2nc(NCc3ccccc3)[nH]c2c1	–	–	–	–	22
Cc1ccc2cc(CN(CCN3CCCC3)C(=O)Nc3ccccc3)c(=O)[nH]c2c1C	–	–	–	–	–
Cc1cc(OCC(=O)N2CCc3ccccc3C2)c2c(-c3ccccc3)cc(=O)oc2c1	–	–	–	–	–
SMILES	Lung fibro prol	bCat KO growth	HCT116 PTEN-null	HUVEC prolif 384	H69AR inhibit
COc1cc(NS(=O)(=O)c2ccc(OC)c(C)c2C)c(OC)cc1Cl	–	–	–	–	22.4
CCN(CC)P1(=O)OC(c2cc(OC)c(OC)c(OC)c2)=Nc2c1c(C)nn2-c1ccccc1 (stereo not drawn)	–	–	–	–	28
CCn1cc(C(=O)Nc2sc(C)c(C)c2C(=O)OC)cn1	·	–	–	·	·
CCc1nnc(NC(=O)c2ccc(S(=O)(=O)N(CC)Cc3ccccc3)cc2)o1	–	–	–	–	21
O=S(=O)(NC1CC1)c1ccc(S(=O)(=O)N2CCN3CCCC3C2)cc1 (stereo not drawn)	–	–	–	–	–
CCOc1cc(C(=O)CSc2nnc(CNc3ccc(Cl)cc3)o2)ccc1NC(=O)CC	–	–	–	1.7	0.2
Cc1cc(C)nc(-n2nc(C)cc2NC(=O)CN2CCC(C)CC2)n1	–	–	–	–	9.5
c1ccc(CSc2nnc(-c3c[nH]c4ccccc34)o2)cc1	–	–	–	27	–
CCOC(=O)c1ccc(N=c2sc(C(=O)OC)cc(=O)n2C2CC2)cc1	–	–	–	–	34
CCc1ccc2c(c1)[C@]1(C(=O)N2)[C@@H]2C(=O)N(Cc3ccccc3)C(=O)[C@@H]2[C@@H]2CCCN21	–	–	–	–	–
COCCNC(=O)c1ccc2c(c1)NC(=O)CS2	–	–	–	–	–
CCc1ccc(NC(=O)C2C3/C=C\CCCCC32)cc1 (stereo not drawn)	·	–	–	·	·
